According to publication PMC7263024 (General and comparative endocrinology, 2019):
“Also recorded” adds a separate entry of the source.

Key:
[1] = system: zebrafish Mc4r; settings: 2013, cited from earlier work
[2] = system: hMc2r; settings: ref Metherell et al., 2005; Sebag and Hinkle, 2007; cited from earlier work
[3] = system: Mc2r and Mc5r orthologs; settings: ref Thomas et al., 2018, Dores et al., Barney et al., 2019; cited from earlier work
[4] = system: gMc2r/gMrap1; experiment: cAMP-reporter gene assay, gMc2r co-expressed with gMrap1; type: cell-based, spotted gar (Lepisosteus oculatus)
Method in brief: (§1)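 CHO cells (F12K, 10% FBS, 37 °C, 5% CO2) nucleofected with 2 μg each of gar receptor cDNA, with or without gar Mrap1 or Mrap2, plus CRE-luciferase. After 48 h, stimulated 4 h at 37 °C in serum-free medium with hACTH(1–24) 10−13–10−6 M or NDP-MSH 10−12–10−6 M. Luminescence read after a 5 min luciferase reagent step. Medium-only background subtracted. EC50 from Michaelis-Menten fits; triplicates.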

[5] = system: gMc1r; experiment: cAMP-reporter gene assay, gMc1r expressed alone; type: cell-based, spotted gar (Lepisosteus oculatus); settings: comparison of EC50 values, p < 0.001
[6] = system: gMc1r/gMrap1; experiment: cAMP-reporter gene assay, gMc1r co-expressed with gMrap1; type: cell-based, spotted gar (Lepisosteus oculatus); settings: Fig. 3A, vs gMc1r alone; for effect of gMrap1 co-expression on Vmax value: hACTH(1–24) p < 0.001, NDP-MSH p = 0.02, T-test; for effect of gMrap1 co-expression on ligand sensitivity: p = 0.90 (hACTH(1–24)), p = 0.92 (NDP-MSH)
Method in brief: as §1

[7] = system: gMc1r/gMrap2; experiment: cAMP-reporter gene assay, gMc1r co-expressed with gMrap2; type: cell-based, spotted gar (Lepisosteus oculatus); settings: Fig. 3B, vs gMc1r alone; for effect of gMrap2 co-expression on Vmax value: hACTH(1–24) P = 0.43, NDP-MSH p = 0.42, T-test; for effect of gMrap2 co-expression on ligand sensitivity: p = 0.12 (hACTH(1–24)), p = 0.28 (NDP-MSH)
Method in brief: as §1

[8] = system: gMc3r; experiment: cAMP-reporter gene assay, gMc3r expressed alone; type: cell-based, spotted gar (Lepisosteus oculatus); settings: p = 0.03
[9] = system: gMc3r/gMrap1; experiment: cAMP-reporter gene assay, gMc3r co-expressed with gMrap1; type: cell-based, spotted gar (Lepisosteus oculatus); settings: Fig. 4A, vs gMc3r alone; for effect of gMrap1 co-expression on ligand sensitivity: p = 0.49 (hACTH(1–24)), p = 0.98 (NDP-MSH)
Method in brief: as §1

[10] = system: gMc3r/gMrap2; experiment: cAMP-reporter gene assay, gMc3r co-expressed with gMrap2; type: cell-based, spotted gar (Lepisosteus oculatus); settings: Fig. 4B, vs gMc3r alone; for effect of gMrap2 co-expression on Vmax value: hACTH(1–24) p – 0.99, NDP-MSH p > 0.001 (so in the source), T-test; for effect of gMrap2 co-expression on ligand sensitivity: p = 0.98 (both ligands)
[11] = system: gMc4r; experiment: cAMP-reporter gene assay, gMc4r expressed alone; type: cell-based, spotted gar (Lepisosteus oculatus); settings: p = 0.11
Method in brief: as §1

[12] = system: gMc4r/gMrap1; experiment: cAMP-reporter gene assay, gMc4r co-expressed with gMrap1; type: cell-based, spotted gar (Lepisosteus oculatus); settings: Fig. 5A, vs gMc4r alone; for effect of gMrap1 co-expression on ligand sensitivity: p = 0.49 (hACTH(1–24)), p = 0.98 (NDP-MSH)
Method in brief: as §1

[13] = system: gMc4r/gMrap2; experiment: cAMP-reporter gene assay, gMc4r co-expressed with gMrap2; type: cell-based, spotted gar (Lepisosteus oculatus); settings: Fig. 5B; vs gMc4r alone; p < 0.001 (both ligands); T-test
[14] = system: gMc5r; experiment: cAMP-reporter gene assay, gMc5r expressed alone; type: cell-based, spotted gar (Lepisosteus oculatus); settings: p = 0.07, T-test
[15] = system: gMc5r/gMrap1; experiment: cAMP-reporter gene assay, gMc5r co-expressed with gMrap1; type: cell-based, spotted gar (Lepisosteus oculatus); settings: Fig. 6A, 6B, vs gMc5r alone; for effect of gMrap1 co-expression on Vmax: hACTH(1–24) p = 0.44, NDP-MSH p = 0.01, T-test; for effect of gMrap1 co-expression on ligand sensitivity: hACTH(1–24) p = 0.5, NDP-MSH p = 0.64
Method in brief: as §1

[16] = system: gMc5r/gMrap2; experiment: cAMP-reporter gene assay, gMc5r co-expressed with gMrap2; type: cell-based, spotted gar (Lepisosteus oculatus); settings: Fig. 6A, 6B, vs gMc5r alone; for effect of gMrap2 co-expression on Vmax: hACTH(1–24) p = 0.001, NDP-MSH p = 0.007, T-test; for effect of gMrap2 co-expression on ligand sensitivity: hACTH(1–24) p = 0.5
Method in brief: as §1

[17] = system: hMc2r/mMrap1; settings: ref Liang et al., 2011; cited from earlier work
[18] = system: mouse Mc4r; settings: activation by NDP-MSH; ref Asai et al., 2013; cited from earlier work
[19] = system: gMc2r; experiment: cAMP-reporter gene assay, gMc2r expressed alone; type: cell-based, spotted gar (Lepisosteus oculatus); settings: Fig. 2A; CHO cells, CRE-Luciferase, 4 h at 37 °C, 10^−13M to 10^−6M; n = 3
Method in brief: as §1

[20] = system: gMc2r/gMrap2; experiment: cAMP-reporter gene assay, gMc2r co-expressed with gMrap2; type: cell-based, spotted gar (Lepisosteus oculatus); settings: Fig. 2A, CHO cells, CRE-Luciferase, 4 h at 37 °C, 10^−13M to 10^−6M, n = 3
Method in brief: as §1

[21] = system: Gallus gallus (chicken; c) Mc5r with cMrap1; settings: ref Thomas et al., 2018; cited from earlier work

| Substance | effect of gMrap1 co-expression on Vmax value [6] | effect of gMrap1 co-expression on ligand sensitivity [6] | effect of gMrap2 co-expression on Vmax value [7] | effect of gMrap2 co-expression on ligand sensitivity [7] | effect of gMrap1 co-expression on Vmax value [9] | effect of gMrap1 co-expression on ligand sensitivity [9] | effect of gMrap2 co-expression on Vmax value [10] | effect of gMrap2 co-expression on ligand sensitivity [10] | efficacy of hACTH(1–24) compared with NDP-MSH [11] | effect of gMrap1 co-expression on Vmax value [12] | effect of gMrap1 co-expression on ligand sensitivity [12] | effect of gMrap2 co-expression on Vmax [13] | effect of gMrap1 co-expression on Vmax [15] | effect of gMrap1 co-expression on ligand sensitivity [15] | effect of gMrap2 co-expression on Vmax [16] | effect of gMrap2 co-expression on ligand sensitivity [16] | also measured |
| --- | --- | --- | --- | --- | --- | --- | --- | --- | --- | --- | --- | --- | --- | --- | --- | --- | --- |
| ACTH |  |  |  |  |  |  |  |  |  |  |  |  |  |  |  |  | effect of Mrap2 co-expression on sensitivity for activation by ACTH ([1]; ref Josep Agulleiro et al.): sensitivity for activation by ACTH increases as well; stimulation of hMc2r/Mrap1 by ACTH [2]: in the correct configuration to be stimulated by ACTH; effect of Mrap1 co-expression on sensitivity to stimulation by ACTH [3]: enhanced sensitivity to stimulation by ACTH |
| Nle^4, D-Phe^7-α-MSH [NDP-MSH] | decrease in the Vmax value | had no effect on sensitivity to stimulation; also recorded: no effect on the sensitivity of gMc1r | no effect on the Vmax value | no effect, in either a positive or negative manner, on the sensitivity of gMc1r | no effect on the Vmax value | had no effect on sensitivity to stimulation | decrease in the Vmax value | no effect either positive or negative on the sensitivity of gMc3r | can be activated with equal efficacy | no effect on the Vmax value | had no effect on sensitivity to stimulation; also recorded: no statistical effect on the sensitivity of gMc4r | statistically higher than the Vmax for the dose response curve when gMc4r was expressed alone; also recorded: comparable in magnitude to the Vmax value for the gMc4r/gMrap2 cells stimulated hACTH(1–24); also recorded: the amplitude of stimulation (Vmax) also increased for both ligands | increase in Vmax | had no effect on sensitivity to stimulation; also recorded: no effect, either positive or negative, on the sensitivity of the receptor | increase in Vmax | did not increase sensitivity; also recorded: no effect, either positive or negative, on the sensitivity of the receptor | activation of gMc2r/gMrap1 by NDP-MSH ([4]; Fig. 2B, CHO cells, 4 h at 37 °C, 10^−12M to 10^−6M, n = 3): low level of activation (only at 10^−7M and 10^−6M); also recorded: activation was observed, but only at concentrations of 10^−7 M and 10^−6M; also recorded: weak activation only at 10 ^7M and 10^−6M; also recorded: could be activated to a limited degree by NDP-MSH at concentrations of 10^−7M and 10^−6M; degree of stimulation relative to stimulation at saturation by hACTH(1–24) ([4]; NDP-MSH at 10^−6 M vs 10^−9M hACTH(1–24), Fig. 2B): roughly 40%; sensitivity to NDP-MSH compared with hACTH(1–24) [5]: much more sensitive to stimulation by NDP-MSH than to stimulation by hACTH(1–24); sensitivity to NDP-MSH compared with hACTH(1–24) [8]: higher sensitivity for stimulation by NDP-MSH than by stimulation with hACTH(1–24); EC50 of NDP-MSH compared with hACTH (1–24) [14]: not statistically different from stimulation with hACTH (1–24); response to NDP-MSH [17]: did not evoke a response; effect of Mrap2 co-expression on ligand sensitivity [18]: enhances ligand sensitivity of the receptor to activation by NDP-MSH; effect of Mrap2 co-expression on ligand sensitivity ([1]; activation by NDP-MSH, ref Sebag et al.): enhances ligand sensitivity of the receptor to activation by NDP-MSH |
| hACTH(1–24): Human (h) ACTH(1–24), purchased from Sigma-Aldrich; 96% primary sequence identity with gACTH(1–24) | decrease in the Vmax value | had no effect on sensitivity to stimulation | no effect on the Vmax value | no effect, in either a positive or negative manner, on the sensitivity of gMc1r | no effect on the Vmax value | had no effect on sensitivity to stimulation | no effect on the Vmax value | no effect either positive or negative on the sensitivity of gMc3r | can be activated with equal efficacy | no effect on the Vmax value | had no effect on sensitivity to stimulation; also recorded: no statistical effect on the sensitivity of gMc4r | statistically higher than the Vmax for the dose response curve when gMc4r was expressed alone; also recorded: the amplitude of stimulation (Vmax) also increased for both ligands | no change in the Vmax value | had no effect on sensitivity to stimulation; also recorded: negligible shift in sensitivity; also recorded: no effect, either positive or negative, on the sensitivity of the receptor | increase in the Vmax value | did not affect sensitivity; also recorded: no effect, either positive or negative, on the sensitivity of the receptor | activation of gMc2r expressed alone by hACTH(1–24) [19]: activation of gMc2r did not occur when the receptor was expressed alone; also recorded: did not result in activation of the receptor; also recorded: no activation when expressed alone; activation of gMc2r co-expressed with gMrap1 by hACTH(1–24) ([4]; Fig. 2A, CHO cells, CRE-Luciferase, 4 h at 37 °C, n = 3): obligatory requirement for co-expression with gMrap1 in order for the receptor to be activated by hACTH(1–24); also recorded: activation of the receptor was recovered; concentration at which activation reached saturation ([4]; Fig. 2B, CHO cells, 4 h at 37 °C): 10^−9 M; activation of gMc2r co-expressed with gMrap2 [20]: activation did not occur; also recorded: gMrap2 did not facilitate activation of gMc2r; activation of gMc2r co-expressed with gMrap2 ([20]; listed as hACTH (1–24)): there was no activation; effect of gMrap1 co-expression on ligand sensitivity ([9]; listed as hACTH (1–24)): no effect either positive or negative on sensitivity; effect of cMrap1 co-expression on sensitivity to stimulation [21]: significantly increased the sensitivity |
